# Columns and labels:
# [1] = test system: Staphylococcus aureus; assay: Antibacterial activity against epidemic methicillin-resistant Staphylococcus aureus isolate 15 isolated from patient urine infection after 18 hrs by microtiter plate reader assay; type: functional; settings: isolate 15, Urine
# Summary of the method: (§1)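 S. aureus grown in Müller-Hinton broth to early stationary phase, diluted to OD650 = 0.0005. Broth microdilution in triplicate, with at least two independent cultures per strain. Test compound (32–0.016 μg/mL) and rifampicin control (0.03–0.001 μg/mL) dissolved in DMSO (up to 0.63%). Incubated 18 h at 37 °C, growth read at OD620. MIC taken as lowest concentration showing no growth versus MH broth control.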
# [2] = test system: Staphylococcus aureus; assay: Antibacterial activity against epidemic methicillin-resistant Staphylococcus aureus isolate 16 isolated from patient graft wound after 18 hrs by microtiter plate reader assay; type: functional; settings: isolate 16, 18 h; summary of the method: as §1
# [3] = test system: Staphylococcus aureus; assay: Antibacterial activity against scottish methicillin-resistant Staphylococcus aureus […] isolated from patient arm cellulitis after 18 hrs by microtiter plate reader assay; type: functional; settings: isolate 153, 18 h; summary of the method: as §1
# [4] = test system: Staphylococcus aureus; assay: Antibacterial activity against Staphylococcus aureus RN4220 after 18 hrs by microtiter plate reader assay; type: functional; settings: RN4220, 18 h; summary of the method: as §1
# [5] = test system: Staphylococcus aureus; assay: Antibacterial activity against scottish methicillin-resistant Staphylococcus aureus isolate 105 isolated from patient toe wound after 18 hrs by microtiter plate reader assay; type: functional; settings: isolate 105, 18 h; summary of the method: as §1
# [6] = test system: Escherichia coli; assay: Antibacterial activity against Escherichia coli ATCC 25922 by agar diffusion method with regression line analysis
# [7] = test system: Staphylococcus aureus; assay: Antibacterial activity against scottish methicillin-resistant Staphylococcus aureus isolate 161 (PF161) isolated from patient thigh abscess after 18 hrs by microtiter plate reader assay; type: functional; settings: isolate 161, Thigh muscle; summary of the method: as §1
# [8] = test system: Staphylococcus aureus; assay: Antibacterial activity against scottish methicillin-resistant Staphylococcus aureus isolate 116 isolated from patient knee abscess after 18 hrs by microtiter plate reader assay; type: functional; settings: isolate 116, Knee; summary of the method: as §1
# [9] = test system: Staphylococcus aureus; assay: Antibacterial activity against scottish methicillin-resistant Staphylococcus aureus isolate 106 isolated from patient nasal swab after 18 hrs by microtiter plate reader assay; type: functional; settings: isolate 106, 18 h; summary of the method: as §1
# [10] = test system: Staphylococcus aureus; assay: Antibacterial activity against scottish methicillin-resistant Staphylococcus aureus isolate 124 isolated from patient open wound after 18 hrs by microtiter plate reader assay; type: functional; settings: isolate 124, 18 h; summary of the method: as §1
# [11] = test system: Staphylococcus aureus; assay: Antibacterial activity against scottish methicillin-resistant Staphylococcus aureus isolate 161 (PF161d) isolated from patient buttock abscess after 18 hrs by microtiter plate reader assay; type: functional; settings: isolate 161, 18 h; summary of the method: as §1
# [12] = test system: Staphylococcus aureus; assay: Antibacterial activity against Staphylococcus aureus ATCC 25923 after 18 hrs by microtiter plate reader assay; type: functional; settings: ATCC 25923, 18 h
# [13] = test system: Staphylococcus aureus; assay: Antibacterial activity against scottish methicillin-resistant Staphylococcus aureus isolate 126 isolated from patient nasal swab after 18 hrs by microtiter plate reader assay; type: functional; settings: isolate 126, 18 h; summary of the method: as §1
SMILES,MIC [1],MIC [2],MIC [3],MIC [4],MIC [5],MIC [6],MIC [7],MIC [8],MIC [9],MIC [10],MIC [11],MIC [12],MIC [13]
CC(=O)O[C@H]1[C@H](C)[C@H](O)[C@H](C)[C@@H](O)[C@@H](C)/C=C/C=C\C(=O)NC2=C(C)C(=O)c3c(c(O)c(C)c4c3[C@H](O)[C@](C)(O/C=C/[C@H](O)[C@H]1C)O4)C2=O [CHAXAMYCIN D],0.06 µg/mL,> 32 µg/mL,0.25 µg/mL,0.06 µg/mL,0.13 µg/mL,1.21 µg/mL,0.13 µg/mL,0.13 µg/mL,0.25 µg/mL,0.13 µg/mL,0.25 µg/mL,0.05 µg/mL,0.13 µg/mL
CO[C@H]1/C=C/O[C@@]2(C)Oc3c(C)c(O)c4c(O)c(c(/C=N/N5CCN(C)CC5)c(O)c4c3C2=O)NC(=O)/C(C)=C\C=C\[C@H](C)[C@H](O)[C@@H](C)[C@@H](O)[C@@H](C)[C@H](OC(C)=O)[C@@H]1C [RIFAMPIN],0.002 µg/mL,4 µg/mL,–,0.002 µg/mL,0.002 µg/mL,–,–,0.002 µg/mL,0.004 µg/mL,–,–,–,–
